Measurements: ChEMBL document CHEMBL4382192, “Discovery of a potent dual ALK and EGFR T790M inhibitor” (Eur J Med Chem, 2017)

Assays:
[1] = target: Calcium/calmodulin-dependent protein kinase kinase 1 (Homo sapiens) (UniProt Q8N5S9); assay: Binding affinity to wild-type human partial length CAMKK1 (R65 to E414 residues) expressed in bacterial expression system assessed as residual binding level at 1 uM by Kinomescan method relative to control
[2] = target: Serine/threonine-protein kinase ULK1 (Homo sapiens) (UniProt O75385); assay: Binding affinity to wild-type human partial length ULK1 (M1 to T309 residues) expressed in mammalian expression system assessed as residual binding level at 1 uM by Kinomescan method relative to control
[3] = target: Cytoplasmic tyrosine-protein kinase BMX (Homo sapiens) (UniProt P51813); assay: Binding affinity to wild-type human full length BMX (M1 to H675 residues) expressed in bacterial expression system assessed as residual binding level at 1 uM by Kinomescan method relative to control
[4] = target: Uncharacterized serine/threonine-protein kinase SBK3 (Homo sapiens) (UniProt P0C264); assay: Binding affinity to wild-type human partial length SgK110 (L22 to R329 residues) expressed in bacterial expression system assessed as residual binding level at 1 uM by Kinomescan method relative to control
[5] = target: Protein-tyrosine kinase 2-beta (Homo sapiens) (UniProt Q14289); assay: Binding affinity to wild-type human full length PYK2 (M1 to E967 residues) expressed in bacterial expression system assessed as residual binding level at 1 uM by Kinomescan method relative to control
Sequence of Protein-tyrosine kinase 2-beta (Homo sapiens) (Q14289 whole entry, looked up, the tested form may be a part): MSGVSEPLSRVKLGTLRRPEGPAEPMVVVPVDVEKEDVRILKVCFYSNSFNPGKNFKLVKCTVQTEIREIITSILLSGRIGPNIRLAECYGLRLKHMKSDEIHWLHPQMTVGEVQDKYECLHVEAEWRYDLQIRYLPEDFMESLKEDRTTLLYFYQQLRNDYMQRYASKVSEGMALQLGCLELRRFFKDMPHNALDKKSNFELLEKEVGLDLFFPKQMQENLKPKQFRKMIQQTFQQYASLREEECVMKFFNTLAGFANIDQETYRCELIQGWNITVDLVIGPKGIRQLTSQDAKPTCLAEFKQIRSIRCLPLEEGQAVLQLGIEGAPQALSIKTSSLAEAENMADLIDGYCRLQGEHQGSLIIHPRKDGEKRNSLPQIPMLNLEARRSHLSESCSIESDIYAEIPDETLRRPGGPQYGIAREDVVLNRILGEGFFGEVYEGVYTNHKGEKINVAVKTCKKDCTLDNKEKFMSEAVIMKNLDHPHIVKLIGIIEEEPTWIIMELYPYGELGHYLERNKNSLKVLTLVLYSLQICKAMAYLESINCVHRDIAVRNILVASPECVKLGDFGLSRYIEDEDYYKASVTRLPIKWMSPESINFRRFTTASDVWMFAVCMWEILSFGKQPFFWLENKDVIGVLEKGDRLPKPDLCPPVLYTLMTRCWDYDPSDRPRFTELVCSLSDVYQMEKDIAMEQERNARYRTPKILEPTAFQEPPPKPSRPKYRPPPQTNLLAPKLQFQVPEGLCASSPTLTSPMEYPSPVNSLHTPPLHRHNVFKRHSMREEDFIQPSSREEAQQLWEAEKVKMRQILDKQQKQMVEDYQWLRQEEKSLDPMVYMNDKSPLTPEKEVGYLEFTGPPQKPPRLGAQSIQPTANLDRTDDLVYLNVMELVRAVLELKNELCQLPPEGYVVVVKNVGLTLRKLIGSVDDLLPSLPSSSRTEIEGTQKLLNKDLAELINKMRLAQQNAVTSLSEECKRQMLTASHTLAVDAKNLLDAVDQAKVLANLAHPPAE
Method in brief: (§1)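 Single-point kinome-wide KINOMEscan binding panel, test compound at 1 μM, run by the provider's standard protocol.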

[6] = target: Calcium/calmodulin-dependent protein kinase type 1G (Homo sapiens) (UniProt Q96NX5); assay: Binding affinity to wild-type human partial length CAMK1G (M1 to A342 residues) expressed in bacterial expression system assessed as residual binding level at 1 uM by Kinomescan method relative to control
Sequence of Calcium/calmodulin-dependent protein kinase type 1G (Homo sapiens) (Q96NX5 whole entry, the tested form may be a part): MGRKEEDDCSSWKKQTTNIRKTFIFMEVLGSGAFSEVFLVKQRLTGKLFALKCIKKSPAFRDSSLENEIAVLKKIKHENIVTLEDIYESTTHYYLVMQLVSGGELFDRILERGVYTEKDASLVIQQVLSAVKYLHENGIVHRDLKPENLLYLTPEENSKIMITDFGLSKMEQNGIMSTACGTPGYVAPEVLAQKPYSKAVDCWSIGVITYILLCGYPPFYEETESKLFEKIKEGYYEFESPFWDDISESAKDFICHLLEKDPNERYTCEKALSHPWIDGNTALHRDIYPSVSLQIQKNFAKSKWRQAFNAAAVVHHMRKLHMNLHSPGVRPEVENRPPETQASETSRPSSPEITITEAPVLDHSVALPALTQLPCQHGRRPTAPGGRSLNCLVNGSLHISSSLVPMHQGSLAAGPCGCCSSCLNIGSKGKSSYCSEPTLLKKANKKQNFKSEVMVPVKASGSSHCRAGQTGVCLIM

[7] = target: Calcium/calmodulin-dependent protein kinase kinase 2 (Homo sapiens) (UniProt Q96RR4); assay: Binding affinity to wild-type human partial length CAMKK2 (D65 to V471 residues) expressed in bacterial expression system assessed as residual binding level at 1 uM by Kinomescan method relative to control
[8] = target: Serine/threonine-protein kinase PLK4 (Homo sapiens) (UniProt O00444); assay: Binding affinity to wild-type human partial length PLK4 (M1 to S273 residues) expressed in mammalian expression system assessed as residual binding level at 1 uM by Kinomescan method relative to control
[9] = target: Serine/threonine-protein kinase MARK1 (Homo sapiens) (UniProt Q9P0L2); assay: Binding affinity to wild-type human partial length MARK1 (Q30 to T341 residues) expressed in bacterial expression system assessed as residual binding level at 1 uM by Kinomescan method relative to control
[10] = target: Phosphorylase b kinase gamma catalytic chain, skeletal muscle/heart isoform (Homo sapiens) (UniProt Q16816); assay: Binding affinity to wild-type human full length PHKG1 (M1 to Y387 residues) expressed in bacterial expression system assessed as residual binding level at 1 uM by Kinomescan method relative to control; method in brief: as §1
[11] = target: Cyclin-dependent kinase-like 5 (Homo sapiens) (UniProt O76039); assay: Binding affinity to wild-type human partial length CDKL5 (M1 to S337 residues) expressed in mammalian expression system assessed as residual binding level at 1 uM by Kinomescan method relative to control
[12] = target: Phosphatidylinositol 4-phosphate 5-kinase type-1 gamma (Homo sapiens) (UniProt O60331); assay: Binding affinity to wild-type human partial length PIP5K1C (M1 to T668 residues) expressed in mammalian expression system assessed as residual binding level at 1 uM by Kinomescan method relative to control
[13] = target: Glycogen synthase kinase-3 beta (Homo sapiens) (UniProt P49841); assay: Binding affinity to wild-type human full length GSK3B (M1 to T433 residues) expressed in mammalian expression system assessed as residual binding level at 1 uM by Kinomescan method relative to control; method in brief: as §1
[14] = test system: Tyrosine-protein kinase ABL1 (Homo sapiens), P00519 [Y253F]; assay: Binding affinity to human phosphorylated ABL1 Y253F mutant (S229 to K512 residues) expressed in mammalian expression system assessed as residual binding level at 1 uM by Kinomescan method relative to control
Method in brief: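 Kinome-wide selectivity panel run by the KINOMEscan method, with the test compound at a single concentration of 1 μM. Wild-type and mutant kinases were profiled in the same screen.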

[15] = target: Misshapen-like kinase 1 (Homo sapiens) (UniProt Q8N4C8); assay: Binding affinity to wild-type human partial length MINK (M1 to K312 residues) expressed in mammalian expression system assessed as residual binding level at 1 uM by Kinomescan method relative to control
Sequence of Misshapen-like kinase 1 (Homo sapiens) (Q8N4C8 whole entry, looked up, the tested form may be a part): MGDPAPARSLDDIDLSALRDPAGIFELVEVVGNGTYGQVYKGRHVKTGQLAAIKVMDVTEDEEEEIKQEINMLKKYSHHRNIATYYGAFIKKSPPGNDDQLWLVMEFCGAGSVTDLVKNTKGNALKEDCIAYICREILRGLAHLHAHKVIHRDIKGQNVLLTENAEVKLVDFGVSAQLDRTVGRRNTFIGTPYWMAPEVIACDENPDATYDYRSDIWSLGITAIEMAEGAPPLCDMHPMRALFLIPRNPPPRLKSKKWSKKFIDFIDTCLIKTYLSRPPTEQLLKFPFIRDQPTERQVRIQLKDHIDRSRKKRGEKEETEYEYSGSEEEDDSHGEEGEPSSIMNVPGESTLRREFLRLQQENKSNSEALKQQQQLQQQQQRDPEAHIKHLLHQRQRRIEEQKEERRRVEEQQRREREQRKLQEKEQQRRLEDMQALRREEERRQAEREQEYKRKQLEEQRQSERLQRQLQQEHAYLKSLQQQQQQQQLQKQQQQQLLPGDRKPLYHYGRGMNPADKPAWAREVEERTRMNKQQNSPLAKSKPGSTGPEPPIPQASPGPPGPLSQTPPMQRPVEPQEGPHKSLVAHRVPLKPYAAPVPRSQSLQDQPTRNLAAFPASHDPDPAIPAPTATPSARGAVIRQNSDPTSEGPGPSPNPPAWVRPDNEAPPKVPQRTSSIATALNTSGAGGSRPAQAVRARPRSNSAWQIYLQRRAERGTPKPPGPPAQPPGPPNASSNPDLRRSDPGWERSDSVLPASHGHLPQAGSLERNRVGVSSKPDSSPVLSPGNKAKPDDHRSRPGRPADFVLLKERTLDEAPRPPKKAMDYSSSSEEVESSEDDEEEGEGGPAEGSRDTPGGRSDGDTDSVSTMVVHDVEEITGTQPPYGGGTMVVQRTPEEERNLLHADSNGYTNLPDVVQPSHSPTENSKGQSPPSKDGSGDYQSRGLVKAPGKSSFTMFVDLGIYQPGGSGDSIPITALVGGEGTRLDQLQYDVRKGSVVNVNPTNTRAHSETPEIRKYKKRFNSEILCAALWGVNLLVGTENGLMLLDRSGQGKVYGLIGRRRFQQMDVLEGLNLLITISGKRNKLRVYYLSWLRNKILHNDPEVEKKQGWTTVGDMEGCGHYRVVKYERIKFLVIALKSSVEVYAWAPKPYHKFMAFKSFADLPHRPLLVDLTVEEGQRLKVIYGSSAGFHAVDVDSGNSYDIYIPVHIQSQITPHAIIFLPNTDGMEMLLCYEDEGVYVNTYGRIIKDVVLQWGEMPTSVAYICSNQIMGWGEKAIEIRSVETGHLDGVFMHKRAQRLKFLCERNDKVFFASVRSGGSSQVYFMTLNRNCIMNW

[16] = target: Serine/threonine-protein kinase Chk1 (Homo sapiens) (UniProt O14757); assay: Binding affinity to wild-type human partial length CHEK1 (M1 to G289 residues) expressed in bacterial expression system assessed as residual binding level at 1 uM by Kinomescan method relative to control
[17] = target: Cyclin-dependent kinase-like 2 (Homo sapiens) (UniProt Q92772); assay: Binding affinity to wild-type human partial length CDKL2 (M1 to D327 residues) expressed in bacterial expression system assessed as residual binding level at 1 uM by Kinomescan method relative to control
[18] = target: Serine/threonine-protein kinase D1 (Homo sapiens) (UniProt Q15139); assay: Binding affinity to wild-type human partial length PRKD1 (G551 to E870 residues) expressed in bacterial expression system assessed as residual binding level at 1 uM by Kinomescan method relative to control
[19] = target: Cyclin-dependent kinase 14 (Homo sapiens) (UniProt O94921); assay: Binding affinity to wild-type human full length PFTK1 (M1 to H451 residues) expressed in bacterial expression system assessed as residual binding level at 1 uM by Kinomescan method relative to control; method in brief: as §1
Sequence of Cyclin-dependent kinase 14 (Homo sapiens) (O94921 whole entry, the tested form may be a part): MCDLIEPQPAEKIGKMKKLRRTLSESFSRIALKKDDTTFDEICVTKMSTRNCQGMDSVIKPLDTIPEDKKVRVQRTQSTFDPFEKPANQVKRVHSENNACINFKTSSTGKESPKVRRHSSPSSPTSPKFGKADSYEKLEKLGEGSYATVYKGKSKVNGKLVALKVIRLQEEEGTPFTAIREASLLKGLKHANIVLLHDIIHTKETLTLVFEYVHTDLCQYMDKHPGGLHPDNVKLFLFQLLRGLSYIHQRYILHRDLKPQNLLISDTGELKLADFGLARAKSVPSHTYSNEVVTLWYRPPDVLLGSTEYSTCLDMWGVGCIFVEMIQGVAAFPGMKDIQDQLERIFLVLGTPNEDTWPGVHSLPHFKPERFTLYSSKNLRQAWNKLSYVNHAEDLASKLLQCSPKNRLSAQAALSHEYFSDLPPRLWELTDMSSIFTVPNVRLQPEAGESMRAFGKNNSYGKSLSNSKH

[20] = target: Serine/threonine-protein kinase 35 (Homo sapiens) (UniProt Q8TDR2); assay: Binding affinity to wild-type human partial length STK35 (G182 to A534 residues) expressed in bacterial expression system assessed as residual binding level at 1 uM by Kinomescan method relative to control
Sequence of Serine/threonine-protein kinase 35 (Homo sapiens) (Q8TDR2 whole entry, the tested form may be a part): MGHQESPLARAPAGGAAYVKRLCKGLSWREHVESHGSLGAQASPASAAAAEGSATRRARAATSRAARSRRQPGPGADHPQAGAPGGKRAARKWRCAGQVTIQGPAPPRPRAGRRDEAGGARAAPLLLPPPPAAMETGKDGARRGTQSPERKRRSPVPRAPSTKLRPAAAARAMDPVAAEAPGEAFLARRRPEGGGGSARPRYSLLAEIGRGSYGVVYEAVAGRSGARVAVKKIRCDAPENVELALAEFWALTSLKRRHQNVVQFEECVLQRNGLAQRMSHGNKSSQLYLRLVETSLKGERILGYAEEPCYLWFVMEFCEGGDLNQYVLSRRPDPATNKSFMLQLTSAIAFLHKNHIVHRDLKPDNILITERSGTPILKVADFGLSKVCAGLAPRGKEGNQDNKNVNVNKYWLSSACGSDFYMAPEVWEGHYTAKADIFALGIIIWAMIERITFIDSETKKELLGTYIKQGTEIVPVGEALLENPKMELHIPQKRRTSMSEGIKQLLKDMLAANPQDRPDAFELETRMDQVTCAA

[21] = target: Serine/threonine-protein kinase WNK4 (Homo sapiens) (UniProt Q96J92); assay: Binding affinity to wild-type human partial length WNK4 (A31 to D461 residues) expressed in mammalian expression system assessed as residual binding level at 1 uM by Kinomescan method relative to control
Sequence of Serine/threonine-protein kinase WNK4 (Homo sapiens) (Q96J92 whole entry, the tested form may be a part): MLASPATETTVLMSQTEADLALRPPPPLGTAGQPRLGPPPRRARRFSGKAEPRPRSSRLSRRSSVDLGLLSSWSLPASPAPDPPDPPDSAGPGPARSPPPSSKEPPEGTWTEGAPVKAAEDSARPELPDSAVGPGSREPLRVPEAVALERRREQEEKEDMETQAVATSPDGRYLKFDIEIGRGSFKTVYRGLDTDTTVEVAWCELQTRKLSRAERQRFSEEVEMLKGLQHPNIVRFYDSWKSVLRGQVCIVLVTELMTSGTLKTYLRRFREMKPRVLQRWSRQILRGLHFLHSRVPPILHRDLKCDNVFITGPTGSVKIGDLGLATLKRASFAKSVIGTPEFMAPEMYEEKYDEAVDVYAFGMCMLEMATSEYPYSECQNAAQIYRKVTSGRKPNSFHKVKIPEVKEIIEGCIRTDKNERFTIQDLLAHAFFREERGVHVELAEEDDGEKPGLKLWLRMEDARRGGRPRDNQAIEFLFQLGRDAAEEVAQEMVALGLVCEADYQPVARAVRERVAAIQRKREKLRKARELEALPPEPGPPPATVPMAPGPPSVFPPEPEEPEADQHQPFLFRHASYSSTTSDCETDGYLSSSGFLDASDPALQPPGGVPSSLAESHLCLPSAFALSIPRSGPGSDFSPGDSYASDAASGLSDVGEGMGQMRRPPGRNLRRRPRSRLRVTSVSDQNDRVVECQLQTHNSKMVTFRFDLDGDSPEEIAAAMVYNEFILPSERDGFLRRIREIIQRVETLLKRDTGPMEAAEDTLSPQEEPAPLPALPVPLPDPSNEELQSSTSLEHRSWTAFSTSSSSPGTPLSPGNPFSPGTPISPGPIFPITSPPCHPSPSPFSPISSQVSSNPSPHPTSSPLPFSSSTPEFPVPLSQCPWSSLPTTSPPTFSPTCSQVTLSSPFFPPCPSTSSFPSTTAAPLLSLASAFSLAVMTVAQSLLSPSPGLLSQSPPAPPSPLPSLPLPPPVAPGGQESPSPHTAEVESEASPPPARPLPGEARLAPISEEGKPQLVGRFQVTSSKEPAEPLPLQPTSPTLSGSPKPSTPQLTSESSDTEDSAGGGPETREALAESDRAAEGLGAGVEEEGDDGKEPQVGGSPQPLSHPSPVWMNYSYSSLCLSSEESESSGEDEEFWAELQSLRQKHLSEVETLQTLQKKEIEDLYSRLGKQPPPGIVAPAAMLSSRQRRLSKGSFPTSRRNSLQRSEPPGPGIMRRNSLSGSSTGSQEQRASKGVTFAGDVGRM

[22] = target: Serine/threonine-protein kinase 4 (Homo sapiens) (UniProt Q13043); assay: Binding affinity to wild-type human full length MST1 (M1 to F487 residues) expressed in bacterial expression system assessed as residual binding level at 1 uM by Kinomescan method relative to control; method in brief: as §1
[23] = target: Glycogen synthase kinase-3 alpha (Homo sapiens) (UniProt P49840); assay: Binding affinity to wild-type human full length GSK3A (M1 to S483 residues) expressed in bacterial expression system assessed as residual binding level at 1 uM by Kinomescan method relative to control; method in brief: as §1
[24] = test system: Phosphatidylinositol 4,5-bisphosphate 3-kinase catalytic subunit alpha isoform (Homo sapiens), P42336 [I800L]; assay: Binding affinity to human partial length PIK3CA I800L mutant (R108 to N1068 residues) expressed in mammalian expression system assessed as residual binding level at 1 uM by Kinomescan method relative to control

C=CC(=O)Nc1cc(Nc2ncc(Cl)c(Nc3ccccc3S(=O)(=O)C(C)C)n2)c(OC)cc1N(C)CCN(C)C
Activity [1]: 2.8%
Activity [2]: 0.3%
Activity [3]: 4.5%
Activity [4]: 23%
Activity [5]: 0.5%
Activity [6]: 45%
Activity [7]: 1.6%
Activity [8]: 0.35%
Activity [9]: 40%
Activity [10]: 24%
Activity [11]: 91%
Activity [12]: 98%
Activity [13]: 93%
Activity [14]: 2.1%
Activity [15]: 34%
Activity [16]: 99%
Activity [17]: 93%
Activity [18]: 1.2%
Activity [19]: 83%
Activity [20]: 71%
Activity [21]: 94%
Activity [22]: 86%
Activity [23]: 99%
Activity [24]: 81%
